Data published in ChEMBL document CHEMBL1139935, “Discovery of novel indazole-linked triazoles as antifungal agents” (2007).
In brackets after ≈: the same amount, converted by molar mass.

Experiments:
[1] = system: Aspergillus terreus; test: Antifungal activity against Aspergillus terreus ATCC 28301 by broth microdilution assay; assay type: functional
[2] = system: Aspergillus flavus; test: Antifungal activity against Aspergillus flavus ATCC MYA-1004 by broth microdilution assay; assay type: functional
[3] = system: Nakaseomyces glabratus; test: Antifungal activity against Candida glabrata ATCC 34138 by broth microdilution assay; assay type: functional
[4] = system: Candida albicans; test: Antifungal activity against Candida albicans ATCC 36082 by broth microdilution assay; assay type: functional
[5] = system: Candida tropicalis; test: Antifungal activity against Candida tropicalis ATCC 750 by broth microdilution assay; assay type: functional
[6] = system: Pichia kudriavzevii; test: Antifungal activity against Candida krusei ATCC 6528 by broth microdilution assay; assay type: functional
[7] = system: Aspergillus fumigatus; test: Antifungal activity against Aspergillus fumigatus ATCC 16424 by broth microdilution assay; assay type: functional
[8] = system: Aspergillus niger; test: Antifungal activity against Aspergillus niger ATCC 9042 by broth microdilution assay; assay type: functional
[9] = system: Clavispora lusitaniae; test: Antifungal activity against Candida lusitaniae ATCC 42720 by broth microdilution assay; assay type: functional
[10] = system: Candida parapsilosis; test: Antifungal activity against Candida parapsilosis ATCC 21019 by broth microdilution assay; assay type: functional; details: Lodderomyces parapsilosis
[11] = system: Cryptococcus neoformans; test: Antifungal activity against Cryptococcus neoformans ATCC 24065 by broth microdilution assay
[12] = system: HepG2; test: Cytotoxicity against human HepG2 cells by neutral red uptake assay; assay type: functional
How it was run: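 Human hepatoma HepG2 cells; neutral red uptake read-out following a previously described protocol; the value is the CC50 (concentration giving half-maximal cytotoxicity); ketoconazole served as reference agent.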

[13] = system: Candida albicans; test: Antifungal activity against systemic Candida albicans ATCC 36082 infection model in ICR mouse assessed as survival at 20 mg/kg, po; assay type: functional
How it was run: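 C. albicans ATCC 36082 given systemically, about 5 × 10⁵ cells per animal. Oral dosing at 20 mg/kg once daily started 2 h post-infection and continued for 7 consecutive days. Read-out was mean survival days, compared against an untreated infected control group.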

Cc1nn([C@H](C)[C@](O)(Cn2cncn2)c2ccc(F)cc2F)c2ccc(Cl)cc12
MIC80 [1]: > 16 µg/mL | MIC80 [2]: > 16 µg/mL | MIC80 [3]: 4 µg/mL (≈ 9.57 µM) | MIC80 [4]: ≤ 0.015 µg/mL | MIC80 [5]: 1 µg/mL (≈ 2.39 µM) | MIC80 [6]: 2 µg/mL (≈ 4.79 µM) | MIC80 [7]: > 16 µg/mL | MIC80 [8]: > 16 µg/mL | MIC80 [9]: ≤ 0.015 µg/mL | MIC80 [10]: 0.125 µg/mL (≈ 0.299 µM) | MIC80 [11]: 0.25 µg/mL (≈ 0.598 µM)

C[C@@H](n1ncc2ccccc21)[C@](O)(Cn1cncn1)c1ccc(F)cc1F
CC50 [12]: 599 µM | MIC80 [1]: 2 µg/mL (≈ 5.41 µM) | MIC80 [2]: 1 µg/mL (≈ 2.71 µM) | MIC80 [3]: 2 µg/mL (≈ 5.41 µM) | MIC80 [4]: ≤ 0.015 µg/mL | MIC80 [5]: 0.125 µg/mL (≈ 0.338 µM) | MIC80 [6]: 0.5 µg/mL (≈ 1.35 µM) | MIC80 [7]: 2 µg/mL (≈ 5.41 µM) | MIC80 [8]: 4 µg/mL (≈ 10.8 µM) | MIC80 [9]: 0.063 µg/mL (≈ 0.171 µM) | Survival [13]: 7.2 days | MIC80 [10]: 0.063 µg/mL (≈ 0.171 µM) | MIC80 [11]: 0.063 µg/mL (≈ 0.171 µM)

C[C@@H](n1ncc2cc(N(C)C)ccc21)[C@](O)(Cn1cncn1)c1ccc(F)cc1F
MIC80 [1]: 2 µg/mL (≈ 4.85 µM) | MIC80 [2]: 1 µg/mL (≈ 2.42 µM) | MIC80 [3]: 8 µg/mL (≈ 19.4 µM) | MIC80 [4]: 0.063 µg/mL (≈ 0.153 µM) | MIC80 [5]: 0.5 µg/mL (≈ 1.21 µM) | MIC80 [6]: 1 µg/mL (≈ 2.42 µM) | MIC80 [7]: 1 µg/mL (≈ 2.42 µM) | MIC80 [8]: 2 µg/mL (≈ 4.85 µM) | MIC80 [9]: 0.063 µg/mL (≈ 0.153 µM) | MIC80 [10]: 0.5 µg/mL (≈ 1.21 µM) | MIC80 [11]: 0.25 µg/mL (≈ 0.606 µM)

C[C@@H](n1nc(-c2ccccc2)c2cc([N+](=O)[O-])ccc21)[C@](O)(Cn1cncn1)c1ccc(F)cc1F
MIC80 [4]: 2 µg/mL (≈ 4.08 µM)

C[C@@H](n1cnc2cc(Cl)ccc2c1=O)[C@](O)(Cn1cncn1)c1ccc(F)cc1F [ALBACONAZOLE]
MIC80 [1]: 1 µg/mL (≈ 2.32 µM) | MIC80 [2]: 0.5 µg/mL (≈ 1.16 µM) | MIC80 [3]: 8 µg/mL (≈ 18.5 µM) | MIC80 [4]: ≤ 0.015 µg/mL | MIC80 [5]: 0.031 µg/mL (≈ 0.0718 µM) | MIC80 [6]: 0.25 µg/mL (≈ 0.579 µM) | MIC80 [7]: 0.5 µg/mL (≈ 1.16 µM) | MIC80 [8]: 2 µg/mL (≈ 4.63 µM) | MIC80 [9]: ≤ 0.015 µg/mL | MIC80 [10]: ≤ 0.015 µg/mL | MIC80 [11]: ≤ 0.015 µg/mL

C[C@@H](c1nc(-c2ccc(C#N)cc2)cs1)[C@](O)(Cn1cncn1)c1ccc(F)cc1F [RAVUCONAZOLE]
MIC80 [1]: 0.5 µg/mL (≈ 1.14 µM) | MIC80 [2]: 0.5 µg/mL (≈ 1.14 µM) | MIC80 [3]: 2 µg/mL (≈ 4.57 µM) | MIC80 [4]: ≤ 0.015 µg/mL | MIC80 [5]: ≤ 0.015 µg/mL | MIC80 [6]: 0.125 µg/mL (≈ 0.286 µM) | MIC80 [7]: 0.125 µg/mL (≈ 0.286 µM) | MIC80 [8]: 1 µg/mL (≈ 2.29 µM) | MIC80 [9]: ≤ 0.015 µg/mL | MIC80 [10]: ≤ 0.015 µg/mL | MIC80 [11]: ≤ 0.015 µg/mL

CC(=O)N1CCN(c2ccc(OCC3COC(Cn4ccnc4)(c4ccc(Cl)cc4Cl)O3)cc2)CC1 (configuration not stated) [KETOCONAZOLE]
CC50 [12]: 51 µM | MIC80 [3]: 4 µg/mL (≈ 7.53 µM)

C[C@@H](n1ncc2cc(Cl)ccc21)[C@](O)(Cn1cncn1)c1ccc(F)cc1F
MIC80 [1]: 4 µg/mL (≈ 9.91 µM) | MIC80 [2]: 4 µg/mL (≈ 9.91 µM) | MIC80 [3]: 4 µg/mL (≈ 9.91 µM) | MIC80 [4]: ≤ 0.015 µg/mL | MIC80 [5]: 0.5 µg/mL (≈ 1.24 µM) | MIC80 [6]: 2 µg/mL (≈ 4.95 µM) | MIC80 [7]: 2 µg/mL (≈ 4.95 µM) | MIC80 [8]: 8 µg/mL (≈ 19.8 µM) | MIC80 [9]: ≤ 0.015 µg/mL | MIC80 [10]: 0.125 µg/mL (≈ 0.31 µM) | MIC80 [11]: 0.031 µg/mL (≈ 0.0768 µM)

C[C@@H](n1ncc2cc(N)ccc21)[C@](O)(Cn1cncn1)c1ccc(F)cc1F
MIC80 [3]: > 8 µg/mL | MIC80 [4]: 0.25 µg/mL (≈ 0.65 µM) | MIC80 [5]: 1 µg/mL (≈ 2.6 µM) | MIC80 [6]: 8 µg/mL (≈ 20.8 µM) | MIC80 [9]: 0.25 µg/mL (≈ 0.65 µM) | MIC80 [10]: 2 µg/mL (≈ 5.2 µM) | MIC80 [11]: 1 µg/mL (≈ 2.6 µM)

Cc1nn([C@H](C)[C@](O)(Cn2cncn2)c2ccc(F)cc2F)c2cc(F)ccc12
MIC80 [1]: > 16 µg/mL | MIC80 [2]: > 16 µg/mL | MIC80 [3]: > 8 µg/mL | MIC80 [4]: 0.031 µg/mL (≈ 0.0772 µM) | MIC80 [5]: > 8 µg/mL | MIC80 [6]: 8 µg/mL (≈ 19.9 µM) | MIC80 [7]: 16 µg/mL (≈ 39.9 µM) | MIC80 [8]: > 16 µg/mL | MIC80 [9]: 0.25 µg/mL (≈ 0.623 µM) | MIC80 [10]: 0.5 µg/mL (≈ 1.25 µM) | MIC80 [11]: 0.5 µg/mL (≈ 1.25 µM)

C[C@@H](c1ncncc1F)[C@](O)(Cn1cncn1)c1ccc(F)cc1F [VORICONAZOLE]
MIC80 [1]: 1 µg/mL (≈ 2.86 µM) | MIC80 [2]: 0.5 µg/mL (≈ 1.43 µM) | MIC80 [3]: 4 µg/mL (≈ 11.5 µM) | MIC80 [4]: ≤ 0.015 µg/mL | MIC80 [5]: 0.25 µg/mL (≈ 0.716 µM) | MIC80 [6]: 1 µg/mL (≈ 2.86 µM) | MIC80 [7]: 0.25 µg/mL (≈ 0.716 µM) | MIC80 [8]: 1 µg/mL (≈ 2.86 µM) | MIC80 [9]: 0.063 µg/mL (≈ 0.18 µM) | MIC80 [10]: 0.25 µg/mL (≈ 0.716 µM) | MIC80 [11]: 0.125 µg/mL (≈ 0.358 µM)

C[C@@H](n1ncc2cc(Br)ccc21)[C@](O)(Cn1cncn1)c1ccc(F)cc1F
MIC80 [1]: 4 µg/mL (≈ 8.92 µM) | MIC80 [2]: 4 µg/mL (≈ 8.92 µM) | MIC80 [3]: 4 µg/mL (≈ 8.92 µM) | MIC80 [4]: ≤ 0.015 µg/mL | MIC80 [5]: 1 µg/mL (≈ 2.23 µM) | MIC80 [6]: 2 µg/mL (≈ 4.46 µM) | MIC80 [7]: 2 µg/mL (≈ 4.46 µM) | MIC80 [8]: 4 µg/mL (≈ 8.92 µM) | MIC80 [9]: ≤ 0.015 µg/mL | MIC80 [10]: 0.125 µg/mL (≈ 0.279 µM) | MIC80 [11]: ≤ 0.015 µg/mL

CCc1nn([C@H](C)[C@](O)(Cn2cncn2)c2ccc(F)cc2F)c2ccc(F)cc12
MIC80 [1]: > 16 µg/mL | MIC80 [2]: > 16 µg/mL | MIC80 [3]: 4 µg/mL (≈ 9.63 µM) | MIC80 [4]: ≤ 0.015 µg/mL | MIC80 [5]: 2 µg/mL (≈ 4.81 µM) | MIC80 [6]: 2 µg/mL (≈ 4.81 µM) | MIC80 [7]: 16 µg/mL (≈ 38.5 µM) | MIC80 [8]: > 16 µg/mL | MIC80 [9]: 0.063 µg/mL (≈ 0.152 µM) | MIC80 [10]: 0.125 µg/mL (≈ 0.301 µM) | MIC80 [11]: 0.125 µg/mL (≈ 0.301 µM)
